Rows were chosen to be rich in hits. Some 4% of all compounds tested hit in one or more screens of this group.
TAAR1 ag: human TAAR1 agonists, primary screen, Fluo-8 calcium fluorescence, CHO RD-HGA16 cells; Trace amine-associated receptor 1 (Homo sapiens), Q96RJ0; actives 0.99% (n = 360,000); vehicle wells 0%, saturating PEA agonist 100%; activation, % at 3 µM; AID 624467, 2012;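 active = activation above the mean activation of all test compounds in the run plus 3 SD, cut at about 38% in these data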
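Signal – calcium-sensitive Fluo-8 signal, excitation 470-495, emission 515-575 nm · System – RD-HGA16 (CHO) cells co-expressing Gα16 and hTAAR1 · Incubation – 17-24 h seeding, 75 min 37 °C dye, 30 min RT · Compound dosing – 3 µM single concentration · Repeats – no replicates (n 1)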
OX1R antag-1: antagonists of human orexin 1 receptor (OX1R) | Orexin/Hypocretin receptor type 1 (Homo sapiens), O43613 | inhibition, % at 6.6 µM | OX1R-expressing cells, FRET antagonist read-out | actives 1.8% (n = 330,000); in the data active = inhibition mostly above about 38%, no sharp cut-off; inactive = mostly below about 40%
Target sequence (O43613 whole entry, looked up): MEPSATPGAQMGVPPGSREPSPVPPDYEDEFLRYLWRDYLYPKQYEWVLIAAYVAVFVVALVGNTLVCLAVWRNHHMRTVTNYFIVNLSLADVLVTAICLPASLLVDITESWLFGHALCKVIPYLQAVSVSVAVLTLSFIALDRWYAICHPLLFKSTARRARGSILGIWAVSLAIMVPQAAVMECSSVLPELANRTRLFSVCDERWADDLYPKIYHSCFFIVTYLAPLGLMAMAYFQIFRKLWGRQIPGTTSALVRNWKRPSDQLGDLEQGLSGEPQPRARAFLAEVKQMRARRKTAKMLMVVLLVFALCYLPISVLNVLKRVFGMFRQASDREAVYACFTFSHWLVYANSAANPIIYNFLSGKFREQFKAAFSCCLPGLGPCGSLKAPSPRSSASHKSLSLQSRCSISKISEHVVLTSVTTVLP
CHO parental Ca: ATP-evoked calcium signal inhibitors, parental CHO, primary screen, counter-screen for OX1R antagonist project, cell-based, fluorescence, Fluo-8 calcium dye. actives 0.63% (n = 330,000). parental CHO-K1, ATP-induced calcium, Fluo-8 fluorescence. inhibition, % at 5.6 µM;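 active = inhibition above that plate's mean sample inhibition plus 3 SD, cut at about 26% in these data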
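Measured by: calcium-sensitive Fluo-8 fluorescence / Test system: CHO parental line / Controls: ATP-challenged DMSO wells low, unchallenged DMSO wells high / Measure: % inhibition / Compound: single nominal dose of 5.6 µM per compound / Replicates: single well per compound, no replicates / Reagent: ATP as calcium-mobilizing challenge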
TAAR1 antagonist: human TAAR1 antagonists, primary screen, Fluo-8 calcium fluorescence, CHO RD-HGA16 cells. antagonist. inhibition, % at 3 µM. actives 1.5% (n = 360,000);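 active = inhibition above a per-plate cutoff, the mean inhibition of test compounds on that plate plus 3 SD, cut at about 49% in these data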
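Assay system: CHO-derived RD-HGA16 cells stably expressing human TAAR1 plus Gα16. Timing: 140 s kinetic read after compound, 140 s after agonist. Technique: kinetic Fluo-8 calcium fluorescence measurement. Measure: % inhibition of agonist calcium response.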
OX1R antag-2: OX1R (HCRTR1) antagonists, primary screen, fluorescence, CHO/OX1R cells, Fluo-8 calcium, orexin A | Orexin/Hypocretin receptor type 1 (Homo sapiens), O43613 | Fluo-8 calcium fluorescence | inhibition, % at 5 µM | actives 0.43% (n = 330,000);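 active = inhibition above its plate's threshold, mean inhibition of all tested compounds on the plate plus 3 SD, cut at about 37% in these data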
OX1R HTRF conf: OX1R (HCRTR1) antagonists, confirmation, cell-based, HTRF; AID 492964, 2010; inhibition, % at 6.6 µM; OX1R-expressing cells, HTRF antagonist assay; actives 49% (n = 1,800); shares compounds with OX1R antag-1; in the data active = inhibition above about 55%;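 also: CHO cells expressing OX1R stimulated with orexin A at about EC80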
CHO-K1 HTRF: signal inhibition in parental CHO-K1 cells, counter-screen for OX1R antagonist project, cell-based, HTRF | AID 493232, 2011 | inhibition, % at 6.6 µM | HTRF counterscreen | actives 48% (n = 1,800) | shares compounds with OX1R antag-1; in the data active = inhibition above about 17%
Large screens that a line does not name were inactive (follow-up assays come after a bar, where shown).

C=CC[C@@H](Cc1ccc(F)cc1)C(=O)OC[C@H]1CCCN1C(=O)[C@@H](CC=C)CC(=O)N[C@@H](CO)Cc1ccccc1	none
O=C(NCC1CCN(C(=O)C(=O)c2cccs2)CC1)c1ccc2c(c1)CCO2	none (no result: OX1R antag-1, CHO parental Ca, OX1R antag-2)
COC(=O)[C@]12C[C@H](CC(=O)NCCC(C)C)C(=O)N(Cc3ccccc3)C1=C[C@H](C1CCCC1)O[C@@H]2C	none (no result: OX1R antag-1, CHO parental Ca, OX1R antag-2)
COCCNc1cc(N)c([N+](=O)[O-])cc1[N+](=O)[O-]	none
NC(Cc1ccc(Cl)cc1)c1csc(NC(=O)Nc2ccccc2-c2ccccc2)n1 (stereo not given)	none (no result: OX1R antag-1, CHO parental Ca, OX1R antag-2)
O=c1[nH]c2cc(NCCO)c([N+](=O)[O-])cc2[nH]1	OX1R antag-1 166 | OX1R HTRF conf 66 | CHO-K1 HTRF 88
CCC(=O)Nc1ccccc1Nc1cc(C#N)c(C#N)cc1[N+](=O)[O-]	OX1R antag-1 active | OX1R HTRF conf 59 | CHO-K1 HTRF 72
CC1CCN(C(=O)Cn2c3ccc(F)cc3c3nc4n(c(=O)c32)CCCS4)CC1	OX1R antag-1 91 (no result: TAAR1 ag, TAAR1 antagonist) | OX1R HTRF conf inactive | CHO-K1 HTRF inactive
CC(C)N(Cc1nc(-c2ccccc2)no1)C(=O)Cc1ccccc1	OX1R antag-1 78 | OX1R HTRF conf inactive | CHO-K1 HTRF inactive
S=C(NCCc1ccccc1)Nc1ccc(Cl)cc1	none
O=[N+]([O-])c1cc(-c2nc(-c3ccncc3)no2)cc([N+](=O)[O-])c1	OX1R antag-1 77.9 | OX1R HTRF conf 71.9 | CHO-K1 HTRF 63.1
COc1ccc(-n2nc3cc(C)c(N)c(Br)c3n2)cc1	OX1R antag-1 92 | OX1R HTRF conf inactive | CHO-K1 HTRF inactive
COc1ccc(N2CCN(C(=O)CCS(=O)(=O)c3cccc4nsnc34)CC2)cc1	OX1R antag-1 90.3 | OX1R HTRF conf inactive | CHO-K1 HTRF 48.2
N#Cc1cccn1-c1nccc(-c2cccs2)n1	OX1R antag-1 87 | OX1R HTRF conf 75 | CHO-K1 HTRF inactive
C=C(C)COc1ccc2c(C)c(CCC(=O)N3C[C@H]4C[C@@H](C3)c3cccc(=O)n3C4)c(=O)oc2c1	none
O=C1COc2ccc(S(=O)(=O)N3CCN(c4cccc(C(F)(F)F)c4)CC3)cc2N1	none
Cc1ccc(C2OCC3(CO2)COC(c2ccc(C)cc2)OC3)cc1 (stereo not given)	none
COc1ccc(NC(=O)CCC(=O)N/N=C/c2ccc([N+](=O)[O-])s2)cc1	OX1R antag-1 81 | OX1R HTRF conf inactive | CHO-K1 HTRF 45
CCCCNC(=O)c1cc2c(=O)n3cccc(C)c3nc2n(CCN2CCOCC2)c1=N	OX1R antag-1 112 | OX1R HTRF conf inactive | CHO-K1 HTRF 55
CCCNC(=O)c1nc(C)n(-c2ccc([N+](=O)[O-])cc2)n1	OX1R antag-1 137 | OX1R HTRF conf 71 | CHO-K1 HTRF 52
CSc1ccc(S(=O)(=O)N(CC(=O)NN=C2CCN(C)CC2)c2ccc(C)cc2)cc1	none
CN(C(=O)COC(=O)CSc1ccc(C(N)=O)cc1[N+](=O)[O-])C1CCS(=O)(=O)C1 (stereo not given)	OX1R antag-1 77 | OX1R HTRF conf inactive | CHO-K1 HTRF 69
O=C(Nc1cccs1)Nc1ccc(Br)cc1F	none
COc1ccc(/C=C(\C#N)C(=O)OCC(=O)NCc2ccc(Cl)cc2)cc1	none (no result: TAAR1 ag, TAAR1 antagonist)
O=[N+]([O-])c1ccc2c(c1N1CCCCC1)=NC1(CCCCC1)[N+]=2[O-]	OX1R antag-1 77 | OX1R HTRF conf inactive | CHO-K1 HTRF 77
COc1cccc(/C=C2/SC(=S)N(CC(=O)NNC(=O)c3ccccc3OC)C2=O)c1	OX1R antag-1 86 | OX1R HTRF conf 96 | CHO-K1 HTRF inactive
O=C(NCc1ccccc1)C(=O)NCC1OCCN1S(=O)(=O)c1ccc([N+](=O)[O-])cc1 (stereo not given)	none
Cc1onc(-c2c(F)cccc2Cl)c1C(=O)Oc1ccccc1	none (no result: OX1R antag-1, CHO parental Ca, OX1R antag-2)
Cc1ccccc1OCC(=O)OCC(=O)NCc1cccs1	none
CCc1nc2ccc(C(=O)Nc3cccc(C(C)=O)c3)cc2nc1CC	OX1R antag-1 81 | OX1R HTRF conf inactive | CHO-K1 HTRF inactive
CCc1nnc(N/N=C/c2cccs2)n1N	OX1R antag-1 84 | OX1R HTRF conf inactive | CHO-K1 HTRF inactive
Cc1cc[n+](CC(=O)c2cc3ccccc3oc2=O)cc1	OX1R antag-1 78 | OX1R HTRF conf 69 | CHO-K1 HTRF 86
O=C1c2cc([N+](=O)[O-])cc3cc([N+](=O)[O-])cc(c23)C(=O)N1c1ccccn1	OX1R antag-1 82 | OX1R HTRF conf 73 | CHO-K1 HTRF 114
COC(=O)/C=c1/s/c(=C(/C#N)C(=O)N2CCOCC2)n(-c2ccccc2)c1=O	OX1R antag-1 118 | OX1R HTRF conf inactive | CHO-K1 HTRF 49
Cc1ccc(C(=O)OCC(=O)NCc2ccc(Cl)cc2Cl)o1	none
O=[N+]([O-])c1cccc(/C=C/c2nc3ccc([N+](=O)[O-])cc3[nH]2)c1	OX1R antag-1 102 | OX1R HTRF conf inactive | CHO-K1 HTRF inactive
COc1cccc(Sc2ccccc2/C=N/NC(N)=O)c1	none
Oc1nc(Nc2ccc(F)cc2)sc1/C=C1\C=Nc2ccccc21	OX1R antag-1 93 | OX1R HTRF conf inactive | CHO-K1 HTRF inactive
NC(=O)C1CCN(c2nc(-c3cccnc3)cs2)CC1	none
O=C(Nc1cccnc1)c1cnc2ccccc2n1	OX1R antag-1 109 | OX1R HTRF conf inactive | CHO-K1 HTRF 45
CCCC(=O)OC[C@H]1CN(C2CCCC2)S(=O)(=O)c2c(Oc3ccccc3)cccc2O1	none (no result: OX1R antag-1, CHO parental Ca, OX1R antag-2)
CCCN(C(=O)CSc1ccccc1C(=O)O)C1CCS(=O)(=O)C1 (stereo not given)	none
Cc1ccccc1NC(=O)CCNS(=O)(=O)c1cccc2nsnc12	OX1R antag-1 78.5 | OX1R HTRF conf inactive | CHO-K1 HTRF 38.2
CCOc1ccc(N(CC(=O)N/N=C/c2cc([N+](=O)[O-])ccc2Cl)S(C)(=O)=O)cc1	OX1R antag-1 81 | OX1R HTRF conf inactive | CHO-K1 HTRF inactive
CCOCCCNC(=S)N1CCN(c2nc(-c3ccc(F)cc3)cs2)CC1	none
c1ccc(CN2CCN(C3CCCSc4ccccc43)CC2)cc1 (stereo not given)	OX1R antag-1 87 | OX1R HTRF conf 79 | CHO-K1 HTRF inactive
FC(F)c1nc2ccccc2[nH]1	none
Cc1ccc(N2C(=O)c3cccc4c([N+](=O)[O-])ccc(c34)C2=O)c2cccnc12	none
C=CC[C@@H](CC(=O)N(CCO)Cc1ccccc1)C(=O)N[C@H](COC(=O)[C@@H](CC=C)Cc1ccc(F)cc1)C(C)(C)C	none

Bioassay records deposited in PubChem BioAssay by The Scripps Research Institute Molecular Screening Center.
